Experimental data collected from several papers.
NTRK3: NT-3 growth factor receptor (NTRK3, Homo sapiens, UniProt Q16288)

O=C(Nc1ccc(C(F)(F)F)cc1)Nc1cccc(C(=O)Nc2ccc3[nH]ncc3c2)c1  inhibition (NTRK3; enzyme activity; inhibitor; FRET; 1 µM): 13.5%
O=C(O)CC[C@@H](O)C(=O)O  inhibition (Methylcytosine dioxygenase TET2 (Mus musculus, UniProt Q4JK59); enzyme activity; inhibitor; 50 mM): 83%
CCN(CC)CCNC(=O)c1c(C)[nH]c(/C=C2\C(=O)Nc3ccc(F)cc32)c1C  inhibition (Dual specificity mitogen-activated protein kinase kinase 7 (MAP2K7, Homo sapiens, UniProt O14733); enzyme activity; inhibitor; 0.3 µM): 11%
O=C(Nc1ccc(OC(F)(F)F)cc1)Nc1cccc(C(=O)Nc2ccc3[nH]ncc3c2)c1  inhibition (NTRK3; enzyme activity; inhibitor; FRET; 1 µM): 17.3%
COc1ccc(C(N)=O)cc1NC(=O)c1cccc(-c2cnc3[nH]c(=O)n(C)c3c2)c1  inhibition (Poly [ADP-ribose] polymerase tankyrase-1 (TNKS, Homo sapiens, UniProt O95271); enzyme activity; inhibitor; 0.1 µM): 0%
COC(=O)c1c(O)ccc(O)c1C(=O)c1c(O)cc2c(c1O)[C@@H]1C=C[C@@]3(C2)[C@@H](OC(C)=O)c2cc(C)cc(O)c2C(=O)C3(O)C1=O (some centres unmarked)  inhibition (PSMB6/PSMB5/PSMB7 (Homo sapiens, UniProt P28072+P28074+Q99436); enzyme activity in cells; inhibitor; MCF7; 20 µg/mL): 67%
CC1=C(/C=C/C(C)=C/C=C/C(C)=C/C(=O)O)C(C)(C)CCC1  inhibition (Prothrombin (Rattus norvegicus, UniProt P18292); enzyme activity; inhibitor; 200 µg/mL): 92%
CN(C)C1CCN(CC#Cc2nn(C3CCCC3)c3nc(NCc4ccccc4)ncc23)C1 (centres unmarked)  inhibition (Proto-oncogene tyrosine-protein kinase Src (SRC, Homo sapiens, UniProt P12931); enzyme activity; inhibitor; FRET; 0.1 µM): -1%
CC(=O)c1nn(CC(=O)N2C[C@H](F)C[C@H]2C(=O)Nc2cccc(Br)n2)c2ccc(-c3cnc(C)nc3)cc12  inhibition (Dipeptidyl peptidase 4 (DPP4, Homo sapiens, UniProt P27487); enzyme activity; inhibitor; 10 µM): -1%
OCc1cc(C(O)CNCCCCCCOCCCCc2ccccc2)ccc1O (centres unmarked)  inhibition (C-X-C chemokine receptor type 4 (CXCR4, Homo sapiens, UniProt P61073); calcium signal; antagonist; U87.CD4.CXCR4; 20 µM): 15%
CCN(c1cc(C#CCN2CCOCC2)cc(C(=O)NCc2c(C)cc(C)[nH]c2=O)c1C)[C@H]1CC[C@H](N(C)CCOC)CC1  inhibition (Histone-lysine N-methyltransferase SMYD3 (SMYD3, Homo sapiens, UniProt Q9H7B4); enzyme activity; inhibitor; 1 µM): 13%
